# ChEMBL document CHEMBL3739290, “Thioxo-dihydroquinazolin-one Compounds as Novel Inhibitors of Myeloperoxidase” (ACS Med Chem Lett, 2015)
# Calls of active or inactive are those of the source. The calls are words filed in the database; no cut-off is given here.
# What was measured:
# [1] = molecular target: T1, Xanthine dehydrogenase/oxidase (Homo sapiens, UniProt P47989); assay: Inhibition of xanthine oxidase (unknown origin) assessed as superoxide generation measured for 20 mins by luminescence analysis using 50 uM xanthine as a substrate
# T1 sequence (P47989 whole entry): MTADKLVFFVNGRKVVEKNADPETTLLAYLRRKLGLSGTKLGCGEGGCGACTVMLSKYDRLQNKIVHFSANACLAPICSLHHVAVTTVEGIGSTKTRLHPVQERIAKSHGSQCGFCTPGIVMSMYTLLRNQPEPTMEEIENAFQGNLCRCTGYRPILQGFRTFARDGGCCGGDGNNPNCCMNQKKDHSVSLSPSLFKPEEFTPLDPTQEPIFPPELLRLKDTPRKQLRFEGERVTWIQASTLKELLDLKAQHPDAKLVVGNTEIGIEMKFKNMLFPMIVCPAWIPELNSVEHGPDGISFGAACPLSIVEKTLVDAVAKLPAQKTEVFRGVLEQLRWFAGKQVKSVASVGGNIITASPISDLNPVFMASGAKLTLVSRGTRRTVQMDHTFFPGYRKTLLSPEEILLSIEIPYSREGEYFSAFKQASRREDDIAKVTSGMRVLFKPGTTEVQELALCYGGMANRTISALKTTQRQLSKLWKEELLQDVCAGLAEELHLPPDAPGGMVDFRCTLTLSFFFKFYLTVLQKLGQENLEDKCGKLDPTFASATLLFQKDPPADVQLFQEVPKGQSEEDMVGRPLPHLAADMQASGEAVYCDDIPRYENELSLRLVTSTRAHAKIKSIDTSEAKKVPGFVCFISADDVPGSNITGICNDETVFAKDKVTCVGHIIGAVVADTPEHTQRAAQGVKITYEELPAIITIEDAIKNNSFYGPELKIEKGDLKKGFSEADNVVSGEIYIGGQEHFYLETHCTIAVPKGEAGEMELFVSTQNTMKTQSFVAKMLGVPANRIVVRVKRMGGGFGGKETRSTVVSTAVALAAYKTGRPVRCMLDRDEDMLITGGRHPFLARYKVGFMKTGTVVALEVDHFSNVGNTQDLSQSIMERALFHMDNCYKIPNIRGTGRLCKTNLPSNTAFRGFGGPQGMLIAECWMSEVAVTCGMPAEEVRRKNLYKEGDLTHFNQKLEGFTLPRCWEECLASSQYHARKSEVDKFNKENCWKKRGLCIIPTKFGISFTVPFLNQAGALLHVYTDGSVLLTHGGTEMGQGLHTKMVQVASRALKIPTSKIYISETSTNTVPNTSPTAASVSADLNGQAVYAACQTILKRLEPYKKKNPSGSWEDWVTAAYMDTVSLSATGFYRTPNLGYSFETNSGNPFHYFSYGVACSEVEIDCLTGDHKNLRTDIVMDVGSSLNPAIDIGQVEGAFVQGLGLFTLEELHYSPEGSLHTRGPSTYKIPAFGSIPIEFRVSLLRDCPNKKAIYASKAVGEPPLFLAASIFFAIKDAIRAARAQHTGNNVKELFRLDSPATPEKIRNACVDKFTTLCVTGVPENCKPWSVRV
# Summary of the method: (§1)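 Xanthine/xanthine oxidase served as the oxidant source to check for assay interference. The buffer and pH matched the MPO Amplex Red assay. Inhibitors were tested over a range up to 100 μM.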
# Myeloperoxidase = molecular target: T2, Myeloperoxidase (Homo sapiens, UniProt P05164); assay: Inhibition of human recombinant myeloperoxidase by amplex red assay
# T2 sequence (P05164 whole entry): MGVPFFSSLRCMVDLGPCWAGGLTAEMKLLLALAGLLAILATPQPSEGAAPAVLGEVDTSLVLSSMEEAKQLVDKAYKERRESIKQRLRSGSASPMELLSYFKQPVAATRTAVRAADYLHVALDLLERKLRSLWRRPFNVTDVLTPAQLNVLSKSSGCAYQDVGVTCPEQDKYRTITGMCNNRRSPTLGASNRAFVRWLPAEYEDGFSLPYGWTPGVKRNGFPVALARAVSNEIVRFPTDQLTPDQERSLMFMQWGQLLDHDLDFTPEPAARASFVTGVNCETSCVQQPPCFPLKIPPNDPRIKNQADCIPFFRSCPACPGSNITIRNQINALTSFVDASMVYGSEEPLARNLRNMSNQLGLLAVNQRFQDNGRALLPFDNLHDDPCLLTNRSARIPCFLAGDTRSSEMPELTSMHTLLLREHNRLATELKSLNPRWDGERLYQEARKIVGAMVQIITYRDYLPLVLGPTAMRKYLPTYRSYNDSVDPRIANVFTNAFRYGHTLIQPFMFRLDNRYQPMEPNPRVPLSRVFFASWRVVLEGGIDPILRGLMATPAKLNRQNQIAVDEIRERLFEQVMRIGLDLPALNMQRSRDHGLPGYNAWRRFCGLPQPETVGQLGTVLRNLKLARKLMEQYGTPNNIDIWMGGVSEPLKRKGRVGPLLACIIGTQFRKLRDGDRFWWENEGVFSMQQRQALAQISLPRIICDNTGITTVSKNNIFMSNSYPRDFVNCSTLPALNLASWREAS
# [2] = molecular target: T3, Myeloperoxidase (Homo sapiens) (UniProt P05164); settings: 100 uM
# T3 sequence (whole entry): T2 sequence (P05164 whole entry)
# [3] = molecular target: T1, Xanthine dehydrogenase/oxidase; assay: Inhibition of xanthine oxidase (unknown origin) assessed as superoxide generation upto 100 uM measured for 20 mins by luminescence analysis using 50 uM xanthine as a substrate; settings: read-out: Imax; summary of the method: as §1
# Armoracia rusticana = assay: Inhibition of horseradish peroxidase by amplex red assay
# Summary of the method: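 Interference counter-screen: the Amplex Red peroxidase assay was run with HRP (20 nM) in place of human MPO, across a range of compound concentrations. Points are the mean ± SEM of three determinations.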
# [4] = Solubility of compound in water by nephelometry; type: physicochemical
# [5] = molecular target: T3, Myeloperoxidase (Homo sapiens); settings: 6 uM
Compound,IC50 [1],IC50 (Myeloperoxidase; read-out: IC50) [µM],other results
O=c1c2ccccc2[nH]c(=S)n1CCN1CCCCC1,Not Active,0.4,–
CN(C)CCCCCn1c(=O)[nH]c2ccccc2c1=O,Not Active,10,–
O=C(NO)c1ccccc1O,–,–,inhibition [2]: Active
CC(C)n1c(=S)[nH]c2cc3c(cc2c1=O)OCCO3,–,> 20,Emax [3]: 60%; IC50 ([1]; read-out: IC50): 4.5 µM
CCn1c(=S)[nH]c2ccc(F)cc2c1=O,Not Active,15,–
CCN(CC)CCn1c(=S)[nH]c2ccccc2c1=O,Not Active,1.6,–
CN(C)CCCCn1c(=O)[nH]c2ccccc2c1=O,Not Active,10,–
CN1CCN(CCCn2c(=S)[nH]c3ccccc3c2=O)CC1,Not Active,1.4,–
CN(C)CCCn1c(=S)[nH]c2ccc(Cl)cc2c1=O.Cl,–,0.8,Emax [3]: 71%; IC50 ([1]; read-out: IC50): 15 µM; inhibition (Armoracia rusticana): inactive; solubility kinetic [4]: 0.09 mg/mL
O=C(Nn1c(=S)[nH]c2cc3c(cc2c1=O)OCCO3)c1ccc(C(F)(F)F)cc1,Not Active,0.3,–
CN(C)CCCn1c(=O)[nH]c2ccccc2c1=O,Not Active,–,IC50 (Myeloperoxidase): Not Active
O=c1c2ccccc2[nH]c(=S)n1CCCCCO,Not Active,> 40,–
NNC(=O)c1ccc(N)cc1,–,–,inhibition [5]: Active
CN(C)CCCn1c(=S)[nH]c2c(Cl)cc(Cl)cc2c1=O,Not Active,> 20,–
CN(C)CCCn1c(=S)[nH]c2ccc(F)cc2c1=O.Cl,Not Active,0.6,–
O=C(Nn1c(=S)[nH]c2ccc(F)cc2c1=O)c1cccc(F)c1,–,–,inhibition (Armoracia rusticana): inactive
CN(C)CCn1c(=S)[nH]c2ccccc2c1=O,Not Active,1.7,–
CN(C)CCCCCCn1c(=S)[nH]c2ccc(F)cc2c1=O,–,> 20,Emax [3]: 35%; IC50 ([1]; read-out: IC50): 18 µM
CN(C)CCCn1c(=S)[nH]c2ccccc2c1=O,–,1.3,Emax [3]: 20%; IC50 ([1]; read-out: IC50): 20 µM
CN(C)CCCn1c(=S)[nH]c2cc(Cl)ccc2c1=O,–,8,Emax [3]: 50%; IC50 ([1]; read-out: IC50): 4 µM
CN(C)CCCn1c(=S)[nH]c2cc(F)c(F)cc2c1=O.Cl,Not Active,1.2,–
